LMPTP block – LMPTP (human) inhibition; P24666; recombinant LMPTP-A, OMFP fluorogenic substrate, fluorescence intensity; inhibition, % at 20 µM; hit rate 0.22% among 360,000; AID 651560;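 active means compounds that cut the enzyme signal by at least half of the control window in the single-dose screen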;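 further: plate controls were DMSO wells with enzyme plus substrate for no effect and substrate without enzyme for full effect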
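Test system – LMPTP-A phosphatase enzyme · Quantity – 0.625 nM LMPTP-A final · Reagent – OMFP substrate, 400 µM final · Dosing – one test concentration per compound, 20 µM, with 3% DMSO overall · Timing – 50 min enzyme reaction at room temperature, protected from light · Detection – fluorescence intensity · Controls – substrate-only low control, DMSO enzyme-plus-substrate high control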
SUMO1 PPI mod – modulators of human SUMO1-mediated protein-protein interactions; hit rate 0.33% among 360,000; inhibition, % at 20 µM; SUMO1 binding to a labelled peptide, TR-FRET, 1 h; in the data active means inhibition above about 37%
STEP inh – inhibitors of human striatal-enriched phosphatase STEP; P54829; inhibition, % at 20 µM; recombinant STEP, OMFP fluorogenic substrate, fluorescence; AID 588621; hit rate 0.25% among 360,000;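 active means inhibition at 20 µM, scaled per plate between control wells, above about 37%, limit read from the data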;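 further: 0% = DMSO with enzyme and substrate and 100% = substrate only without enzyme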
Target sequence (P54829 whole entry, looked up): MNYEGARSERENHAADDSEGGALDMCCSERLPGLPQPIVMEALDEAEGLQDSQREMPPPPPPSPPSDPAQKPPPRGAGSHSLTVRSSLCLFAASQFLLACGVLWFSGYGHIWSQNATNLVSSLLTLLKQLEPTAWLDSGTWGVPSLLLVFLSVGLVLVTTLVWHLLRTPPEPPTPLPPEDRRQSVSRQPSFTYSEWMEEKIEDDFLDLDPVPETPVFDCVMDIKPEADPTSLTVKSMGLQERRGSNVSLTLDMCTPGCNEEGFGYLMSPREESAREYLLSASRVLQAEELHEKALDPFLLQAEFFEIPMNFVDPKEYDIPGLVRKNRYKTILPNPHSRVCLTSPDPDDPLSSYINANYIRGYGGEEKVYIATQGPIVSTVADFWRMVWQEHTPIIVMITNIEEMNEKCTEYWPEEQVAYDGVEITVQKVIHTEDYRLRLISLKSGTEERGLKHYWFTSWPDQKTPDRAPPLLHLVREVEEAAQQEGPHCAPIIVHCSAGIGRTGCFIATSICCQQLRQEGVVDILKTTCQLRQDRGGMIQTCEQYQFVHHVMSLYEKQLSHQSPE
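material = STEP tyrosine phosphatase | reagent = fluorogenic phosphatase substrate OMFP at 25 µM final | doses = single compound dose of 20 µM, 1% DMSO final | schedule = 20 min reaction, room temperature, in the dark | measured by = fluorescence, 480/540 nm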
Scp1 inh – Scp-1 (human) phosphatase inhibition | Q9GZU7 | Recombinant Scp1, phosphopeptide, malachite green phosphate absorbance | inhibition, % at 20 µM | hit rate 0.88% among 340,000 | AID 493091;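 active means inhibition above about 50% at 20 µM, limit read from the data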;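 further: plate controls were DMSO wells with enzyme for no effect and wells lacking enzyme for full effect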
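Material: truncated SCP-1 phosphatase (76-261aa) / Buffer or medium: 50 mM Tris acetate pH 5.5, 0.005% Tween-20, 10 mM MgCl2 / Compound dosing: one concentration, 20 µM, with 1.0% DMSO / Incubation: 45 min room-temperature reaction, 5 min colour, 30 min stabiliser / Detection: colorimetric free-phosphate detection, absorbance 630 nm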
DNMT1 inh – DNMT1 (human) enzyme inhibition; DNMT1 molecular beacon, Hinp1I cleavage, fluorescence; inhibition (reported as % activation of signal), % at 10 µM; hit rate 0.83% among 360,000; AID 588458; in the data active means inhibition above about 50%
Scp1 confirm – Scp-1 (human) inhibition, single-dose confirmed; shares compounds with Scp1 inh; recombinant SCP-1 catalytic domain, phosphate release, malachite green absorbance; inhibition, % at 20 µM; hit rate 61% among 2,500;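 further: plate controls were DMSO with enzyme for no effect and buffer wells lacking enzyme for full effect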
Scp-1 MG ctr – interferes with malachite green readout, flagging false Scp-1 hits | shares compounds with Scp1 inh | Colorimetric interference counterscreen, malachite green absorbance 630 nm | apparent inhibition (interference), % at 20 µM | AID 540313 | 2,500 tested, under 10 active;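 further: compounds added after enzyme reaction finished so only phosphate colour detection is probed; plate controls were DMSO wells with completed Scp-1 reaction for no effect and substrate wells lacking enzyme for full effect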
Scp-1 Tm shift – binds human Scp-1, shifting its melting temperature | shares compounds with Scp1 inh | Recombinant SCP1, Sypro Orange thermal shift Tm | thermal shift relative to vanadate control, % at 40 µM | hit rate 25% among 1,500;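 active means substances whose mean melting-temperature shift, as a percentage of the reference inhibitor's shift, reaches about 5.3%, limit read from the data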;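 further: 0% = Tm of DMSO wells and 100% = Tm with sodium orthovanadate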
* marks the source's active call; other numbers are inactive results; · = not tested or not shown. Shown are actives, neighbours in structure and some others; about 1.7% of the full set was active somewhere.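 How the source made its calls, unless noted: active means inhibition of at least 30% at 20 µM; inactive means the rest.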

SMILES	LMPTP block	SUMO1 PPI mod	STEP inh	Scp1 inh	DNMT1 inh	Scp1 confirm	Scp-1 MG ctr	Scp-1 Tm shift
CC1(C)CC(=O)CC(C)(C)N1O	-2	2	-2	·	1	·	·	·
O=C(O)CCn1cc(C=C2C(=O)NC(=S)NC2=O)c(-c2cc3ccccc3oc2=O)n1	0	10	2	87*	53*	69*	-9	-9
C[Se]C[C@@H](N)C(=O)O	0	0	-1	68*	7	31*	-11	-23
CC1(C)C2([N+](=O)[O-])CN3CN(C2)CC1([N+](=O)[O-])C3	-1	39*	1	7	6	·	·	·
CCc1nn2c(=O)c(F)c(N3CCNCC3)nc2s1	-3	-3	0	·	1	·	·	·
CC[N+]12CCC(CC1)C(C(O)(c1ccccc1)c1ccccc1)C2 (stereo unspecified)	-1	4	3	-1	2	·	·	·
C[N+]1(CC(COCc2ccccc2)OC(=O)Cc2ccccc2)CCOCC1 (stereo unspecified)	-1	-4	-1	112*	11	89*	-4	-3
COc1cc2c(cc1OC)-c1c(OC)c(OC)cc3c1[C@H](C2)[N+](C)(C)CC3	0	1	2	55*	2	12	-11	·
CN1CCC(OC(=O)Cc2ccccc2)CC1	-1	-3	-2	-7	0	·	·	·
C=CCN1C(=O)NC(=O)/C(=C/c2ccoc2)C1=O	0	5	1	28	50*	·	·	·
C[n+]1ccc(-c2ccncc2)cc1	-5	-25	2	96*	-1	4	-9	·
Fc1cccc(-c2ccc3c(c2)CN(C(=S)NCCc2ccccc2)Cc2cnnn2-3)c1	4	3	1	·	-13	·	·	·
C=CCN1C(=O)NC(=O)/C(=C/c2cccn2C)C1=O	-1	-5	2	-5	2	·	·	·
CC12CCC(O)CC1CCC1C2CCC2(C)C(C(=O)CO)CCC12 (stereo unspecified)	-1	9	0	·	-4	·	·	·
CCOC(=O)C1=C(C)c2ccccc2OC1(C(=O)OCC)c1ccccc1 (stereo unspecified)	-1	6	-4	103*	7	39*	-18	-31
O=[N+]([O-])c1cc(S(=O)(=O)c2ccc(O)c([N+](=O)[O-])c2)ccc1O	-3	33	2	56*	41	61*	-8	17*
COc1c(O)cc2c(c1OC)-c1ccc(SC)c(=O)cc1C(NC(C)=O)CC2 (stereo unspecified)	-1	-28	-1	5	-6	·	·	·
COCCCn1c(N)c(C(=O)Nc2ccccc2)c2nc3ccccc3nc21	4	-4	-2	-10	-30	·	·	·
COC(=O)C1=C(c2cccc(C#N)c2)C[C@@H]2CC[C@H]1N2C(=O)NCCO	-2	3	2	71*	6	2	-1	·
O=C1C2CC(CN3CCCCC23)C2CCCCN12 (stereo unspecified)	-1	-2	1	·	-1	·	·	·
CC1CCCC(C2(O)C(=O)Nc3ccccc32)C1=O (stereo unspecified)	-3	3	-7	57*	-2	2	-14	·
C[N+](C)(C)c1ccccc1	-1	0	-3	52*	-1	17	-11	·
Cc1cc(Br)cn2c(CC(=O)N3CCCCC3)c(-c3ccc(F)cc3)nc12	-1	-6	·	·	·	·	·	·
CCCCCC(=O)N[C@@H](c1ccccc1)[C@@H](O)C(=O)O[C@H]1C[C@@]2(O)[C@@H](OC(=O)c3ccccc3)C3[C@](C)(C(=O)[C@H](O)C(=C1C)C2(C)C)[C@@H](OC1OCC(O)C(O)C1O)C[C@H]1OC[C@@]31OC(C)=O (stereo partly specified)	0	25	-1	-13	-1	-14	-8	·
Cc1ccc2c(c1)C1C[N+](C)(CC(=O)c3ccc(Cl)cc3Cl)CCC1N2C(=O)c1ccc(F)cc1 (stereo unspecified)	0	-11	-2	95*	7	·	·	·
CC(C)CN1Cc2ccccc2-n2nncc2C1	-1	-3	-2	·	3	·	·	·

Compound activity: PubChem, Sanford-Burnham Center for Chemical Genomics
